LMPTP inh: LMPTP phosphatase inhibitors, primary screen, biochemical, fluorescence intensity, uHTS. Low molecular weight phosphotyrosine protein phosphatase (Homo sapiens), P24666. recombinant LMPTP-A, OMFP fluorogenic substrate. inhibition, % at 20 µM. 360,000 compounds, 0.22% hits;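 active = compounds that cut the enzyme signal by at least half of the control window in the single-dose screen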;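 note: plate controls were DMSO wells with enzyme plus substrate for no effect and substrate without enzyme for full effect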
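Assay system: LMPTP-A enzyme. Input: 0.625 nM LMPTP-A final. Probe or stimulus: 400 µM OMFP. Compound dosing: single 20 µM dose. Schedule: 50 min dark incubation at room temperature. Detection: fluorescence intensity of OMFP turnover product. Read-out: percent inhibition versus substrate-only and uninhibited controls. Benchmarks: no-enzyme low control, uninhibited high control.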
Scp1 inh: Scp-1 phosphatase inhibitors, primary screen, biochemical, colorimetric, uHTS; Recombinant Scp1, phosphopeptide, malachite green phosphate absorbance; inhibition, % at 20 µM; Carboxy-terminal domain RNA polymerase II polypeptide A small phosphatase 1 (Homo …; 340,000 compounds, 0.88% hits;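 active = inhibition above about 50% at 20 µM, limit read from the data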;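 note: plate controls were DMSO wells with enzyme for no effect and wells lacking enzyme for full effect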
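System: truncated SCP-1 phosphatase (76-261aa); medium: Tris acetate buffer pH 5.5 with MgCl2 and Tween-20; incubation: 45 min room-temperature reaction, 5 min colour, 30 min stabiliser; compound: single 20 µM dose, 1% DMSO; reagent: Phosphorylated 17-residue peptide substrate; read-out: % inhibition at 20 µM; technique: colorimetric free-phosphate detection, absorbance 630 nm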
SUMO1-SIM PPI: modulators of SUMO1 protein-protein interactions, primary screen, biochemical, uHTS; inhibition, % at 20 µM; Small ubiquitin-related modifier 1 (Homo sapiens), P63165; 360,000 compounds, 0.33% hits; AID 602429, 2012; SUMO1 binding to a labelled peptide, TR-FRET, 1 h; in the data active = inhibition above about 37%
DNMT1 inh: human DNMT1 methyltransferase inhibitors, primary screen, biochemical, molecular beacon, fluorescence, HinP1I cleavage, uHTS; AID 588458, 2011; DNA (cytosine-5)-methyltransferase 1 (Homo sapiens), P26358; 360,000 compounds, 0.83% hits; inhibition (reported as % activation of signal), % at 10 µM; in the data active = inhibition above about 50%
STEP block: STEP phosphatase inhibitors, primary screen, biochemical, fluorescence intensity, uHTS; Tyrosine-protein phosphatase non-receptor type 5 (Homo sapiens), P54829; recombinant STEP, OMFP fluorogenic substrate; inhibition, % at 20 µM; AID 588621, 2011; 360,000 compounds, 0.25% hits;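 active = inhibition at 20 µM, scaled per plate between control wells, above about 37%, limit read from the data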;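 note: 0% = DMSO with enzyme and substrate and 100% = substrate only without enzyme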
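System: isolated STEP enzyme; schedule: 20 min enzyme reaction at room temperature, protected from light; medium: Bis-Tris buffer pH 6.0, 2.5 mM DTT, 0.005% Tween 20; signal: fluorescence, 480/540 nm; dosing: single compound dose of 20 µM, 1% DMSO final; also added: OMFP substrate, 25 µM final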
Scp-1 conf: Scp-1 phosphatase inhibitors, retest, confirmation, biochemical, colorimetric, single concentration. inhibition, % at 20 µM. AID 540281, 2011. shares compounds with Scp1 inh. recombinant SCP-1 catalytic domain, phosphate release, malachite green absorbance. 2,500 compounds, 61% hits;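 note: plate controls were DMSO with enzyme for no effect and buffer wells lacking enzyme for full effect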
Scp-1 MG ctr: colorimetric readout interference by compounds, confirmation, artefact control for Scp-1 inhibitor project, biochemical, single concentration; shares compounds with Scp1 inh; Colorimetric interference counterscreen, malachite green absorbance 630 nm; apparent inhibition (interference), % at 20 µM; 2,500 tested, under 10 active;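 note: compounds added after enzyme reaction finished so only phosphate colour detection is probed; plate controls were DMSO wells with completed Scp-1 reaction for no effect and substrate wells lacking enzyme for full effect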
Scp-1 Tm shift: Scp-1 binding by thermal shift, confirmation, orthogonal assay for Scp-1 inhibitor project, biophysical, differential scanning fluorimetry; shares compounds with Scp1 inh; AID 540329, 2011; thermal shift relative to vanadate control, % at 40 µM; 1,500 compounds, 25% hits; Recombinant SCP1, Sypro Orange thermal shift Tm;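 active = substances whose mean melting-temperature shift, as a percentage of the reference inhibitor's shift, reaches about 5.3%, limit read from the data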;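 note: 0% = Tm of DMSO wells and 100% = Tm with sodium orthovanadate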
Active calls of the source: *. Only some compounds are listed: those with a hit (about 1.7% of all), similar ones and a draw of the others.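 Rule for the calls, unless noted: active = inhibition of at least 30% at 20 µM; inactive = the rest.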

What do the screens show for `O=C(Nc1ccc(-c2ccccc2)cc1)c1ccco1`?
LMPTP inh: 0; Scp1 inh: 59*; SUMO1-SIM PPI: 1; DNMT1 inh: 7; STEP block: 1; Scp-1 conf: -16; Scp-1 MG ctr: -18

What do the screens show for `CC(C)NC(=O)N(C)C[C@@H]1Oc2ccc(NC(=O)CCN3CCOCC3)cc2CC(=O)N([C@@H](C)CO)C[C@@H]1C`?
LMPTP inh: -2; Scp1 inh: 52*; SUMO1-SIM PPI: 4; DNMT1 inh: 5; STEP block: -1; Scp-1 conf: 19; Scp-1 MG ctr: -14

What do the screens show for `CCOc1ccc(Oc2ccc(Cl)cc2N)cc1`?
LMPTP inh: 2; Scp1 inh: -3; SUMO1-SIM PPI: 3; DNMT1 inh: -1; STEP block: -2

What do the screens show for `C[N+](C)(C)c1ccc(/C=N/Nc2nc(Cl)c(C#N)c(Cl)c2Cl)cc1`?
LMPTP inh: 4; Scp1 inh: 53*; SUMO1-SIM PPI: -15; DNMT1 inh: 4; STEP block: 3; Scp-1 conf: 19; Scp-1 MG ctr: -1

What do the screens show for `O=C(O)c1ccccc1-c1c2cc(I)c(=O)c(I)c-2oc2c(I)c(O)c(I)cc12`?
LMPTP inh: 22; Scp1 inh: 77*; SUMO1-SIM PPI: 69*; DNMT1 inh: 34; STEP block: -75; Scp-1 conf: 65*; Scp-1 MG ctr: -23; Scp-1 Tm shift: 164*

What do the screens show for `CCn1c(SCC(=O)N/N=C/C(C)=C\c2ccco2)nnc1-c1ccccc1`?
LMPTP inh: 3; Scp1 inh: 76*; SUMO1-SIM PPI: 3; DNMT1 inh: 1; STEP block: 1; Scp-1 conf: 60*; Scp-1 MG ctr: -18; Scp-1 Tm shift: -2

Results for Cc1nc(SCCC(=O)O)c2cc(-c3ccccc3)sc2n1 ?
LMPTP inh: 2; Scp1 inh: -6; SUMO1-SIM PPI: -11; DNMT1 inh: 0; STEP block: 0

Results for CN(CC(=O)Nc1ccc(Cl)c(C(F)(F)F)c1)C(=O)c1ccccc1SCC(=O)N1CCCC1 ?
LMPTP inh: -7; Scp1 inh: -8; SUMO1-SIM PPI: -74; DNMT1 inh: -13; STEP block: 0

Results for CCOc1ccc(S(=O)(=O)NCc2ccccc2)cc1C(N)=O ?
LMPTP inh: 0; Scp1 inh: -5; SUMO1-SIM PPI: -5; DNMT1 inh: 3; STEP block: 3

What do the screens show for `CCc1ccccc1NC(=O)CCS(=O)(=O)c1ccc(Br)cc1`?
LMPTP inh: 1; Scp1 inh: 50; SUMO1-SIM PPI: 10; DNMT1 inh: 36; STEP block: 10

What do the screens show for `O=C(C1CCN(S(=O)(=O)c2ccccc2F)CC1)N1CCCC1`?
LMPTP inh: -1; Scp1 inh: -1; SUMO1-SIM PPI: 3; DNMT1 inh: -5; STEP block: -1

What do the screens show for `Oc1c(Cl)cc(Cl)cc1CNc1nccs1`?
LMPTP inh: 0; Scp1 inh: -5; SUMO1-SIM PPI: 26; DNMT1 inh: -1; STEP block: -2

What do the screens show for `O=C(CSC(=S)N1CCOCC1)Nc1nc(-c2ccccc2)c(-c2ccccc2)o1`?
LMPTP inh: 3; Scp1 inh: -5; SUMO1-SIM PPI: 3; DNMT1 inh: -17; STEP block: 0

How did CN=c1scc(-c2ccccc2F)n1/N=C/c1ccc[nH]1 do in these assays?
LMPTP inh: 2; Scp1 inh: 3; SUMO1-SIM PPI: -7; DNMT1 inh: -16; STEP block: -4

How did CCOC(=O)c1c(C)oc2c1c(C=NCCO)c(O)c1ccccc12 do in these assays?
LMPTP inh: 5; Scp1 inh: -1; SUMO1-SIM PPI: 46*; DNMT1 inh: 10; STEP block: -2

How did COc1ccccc1NC(=O)c1coc(=O)c(Br)c1 do in these assays?
LMPTP inh: 8; Scp1 inh: 66*; SUMO1-SIM PPI: 1; DNMT1 inh: 15; STEP block: 4; Scp-1 conf: 8; Scp-1 MG ctr: -6

What do the screens show for `COc1ccc(NC(=O)N2C3CCCC2CC(NC(=O)c2ccccc2)C3)cc1` (centres undefined)?
LMPTP inh: -2; Scp1 inh: -8; SUMO1-SIM PPI: 1; DNMT1 inh: 2; STEP block: 0

How did Cc1ccc2nc(SCC(=O)Nc3ccc(Br)cc3)nc(=O)n2c1 do in these assays?
LMPTP inh: 0; Scp1 inh: 60*; SUMO1-SIM PPI: -2; DNMT1 inh: -3; STEP block: 2; Scp-1 conf: -24; Scp-1 MG ctr: -19

Results for Cc1cccc2cc(C(c3nnnn3C(C)(C)C)N(Cc3ccco3)CC3CCCO3)c(=O)[nH]c12 (centres undefined) ?
LMPTP inh: 18; Scp1 inh: 61*; SUMO1-SIM PPI: 4; DNMT1 inh: 7; STEP block: 3; Scp-1 conf: 53*; Scp-1 MG ctr: -7; Scp-1 Tm shift: -2

How did COC(=O)c1cc(S(=O)(=O)N2CCN(C(=O)c3ccco3)CC2)cn1C do in these assays?
LMPTP inh: -1; Scp1 inh: -11; SUMO1-SIM PPI: 4; DNMT1 inh: 1; STEP block: 1

What do the screens show for `Cc1c(CCC(=O)O)c(=O)oc2c(C)c3occ(-c4ccc(Cl)cc4)c3cc12`?
LMPTP inh: 88*; Scp1 inh: 64*; SUMO1-SIM PPI: 37; DNMT1 inh: 4; STEP block: 35; Scp-1 conf: 77*; Scp-1 MG ctr: -23; Scp-1 Tm shift: -18

Results for CC(=O)c1ccc(NC(=O)c2ccc(CNc3c(N4CCCC4)c(=O)c3=O)cc2)cc1 ?
LMPTP inh: 0; Scp1 inh: -7; SUMO1-SIM PPI: 0; DNMT1 inh: 1; STEP block: 2

Results for CC/C(=N\NC(=O)CNC(=O)/C=C/c1ccco1)c1ccccc1 ?
LMPTP inh: 0; Scp1 inh: 94*; SUMO1-SIM PPI: 1; DNMT1 inh: 10; STEP block: 0; Scp-1 conf: 15; Scp-1 MG ctr: -6
